Each structure is given as a SMILES string. Activity calls are given as the source filed them. The rule behind the calls is not given here.

In one assay the target is T1, Phospho-N-acetylmuramoyl-pentapeptide-transferase (Bacillus subtilis (strain 168)) (UniProt Q03521).
T1 sequence (whole entry): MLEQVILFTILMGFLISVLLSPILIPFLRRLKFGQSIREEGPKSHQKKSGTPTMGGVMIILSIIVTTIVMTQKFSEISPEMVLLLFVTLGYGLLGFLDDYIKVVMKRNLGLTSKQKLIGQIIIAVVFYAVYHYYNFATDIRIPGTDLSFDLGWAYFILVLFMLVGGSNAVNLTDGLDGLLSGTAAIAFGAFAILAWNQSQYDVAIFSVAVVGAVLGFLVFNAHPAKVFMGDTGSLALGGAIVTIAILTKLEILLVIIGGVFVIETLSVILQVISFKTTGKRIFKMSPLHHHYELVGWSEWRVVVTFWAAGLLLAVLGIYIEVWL
Kind of assay: Inhibition of Bacillus subtilis transferase MraY assessed as residual activity at 2 mM after 30 mins. The method, boiled down:
(§1)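 Enzyme addition started the reaction, which ran 30 min at 37 °C and was stopped by 1 min at 100 °C. Radioactive spots were quantified by scanner. Residual activity (screen at 2 mM) and IC₅₀ were calculated against an inhibitor-free control; mean of triplicates.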
For the compound `O=C(NC[C@H]1O[C@@H](OC[C@H]2O[C@@H](Cn3ccc(=O)[nH]c3=O)[C@@H](O)[C@@H]2O)[C@H](O)[C@@H]1O)[C@@H]1CCCN1`, the Activity amounted to 61%.

The next assay has as its system Escherichia coli. Kind of assay: Inhibition of Escherichia coli MurG at 1 mM after 30 mins. Summed up: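 MurG from E. coli was assayed in final 200 mM Tris–HCl pH 7.5, 10 mM MgCl₂, UDP-[¹⁴C]GlcNAc, lipid I analogue and 35% (v/v) DMSO. The reaction ran 30 min at 37 °C and was stopped by boiling 3 min, then lyophilised. The residue was taken up in 2-propanol/ammonium hydroxide/water (6:3:1), which was also the chromatography mobile phase. Radioactive spots were quantified by scanner.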
As for `O=C(NCc1cn(C[C@H]2O[C@@H](OC[C@H]3O[C@@H](Cn4ccc(=O)[nH]c4=O)[C@@H](O)[C@@H]3O)[C@H](O)[C@@H]2O)nn1)[C@@H]1CCCN1`, the inhibition result is “inactive”.

Turning to `NC[C@H]1O[C@@H](OC[C@H]2O[C@@H](Cn3ccc(=O)[nH]c3=O)[C@@H](O)[C@@H]2O)[C@H](O)[C@@H]1O`, the inhibition entry was “inactive”.

On to `O=C(NC[C@H]1O[C@@H](OC[C@H]2O[C@@H](Cn3ccc(=O)[nH]c3=O)[C@@H](O)[C@@H]2O)[C@H](O)[C@@H]1O)[C@@H]1CCCN1`, for which the inhibition entry is “inactive”.

Regarding `N=C(N)NC[C@H]1O[C@@H](OC[C@H]2O[C@@H](Cn3ccc(=O)[nH]c3=O)[C@@H](O)[C@@H]2O)[C@H](O)[C@@H]1O`, the inhibition entry is “inactive”.

In the case of `N=C(N)NCc1cn(C[C@H]2O[C@@H](OC[C@H]3O[C@@H](Cn4ccc(=O)[nH]c4=O)[C@@H](O)[C@@H]3O)[C@H](O)[C@@H]2O)nn1`, the inhibition result was “inactive”.

Take `NCc1cn(C[C@H]2O[C@@H](OC[C@H]3O[C@@H](Cn4ccc(=O)[nH]c4=O)[C@@H](O)[C@@H]3O)[C@H](O)[C@@H]2O)nn1`: the inhibition result is “inactive”.

A further assay addresses T2, Phospho-N-acetylmuramoyl-pentapeptide-transferase (Bacillus subtilis (strain 168), UniProt Q03521).
T2 sequence (Q03521 whole entry): T1 sequence (whole entry)
Kind of assay: Inhibition of Bacillus subtilis transferase MraY after 30 mins. Summed up: as §1
For the compound `O=C(NCc1cn(C[C@H]2O[C@@H](OC[C@H]3O[C@@H](Cn4ccc(=O)[nH]c4=O)[C@@H](O)[C@@H]3O)[C@H](O)[C@@H]2O)nn1)[C@@H]1CCCN1`, it took 820 µM to reach half-maximal inhibition (IC50).

For `NC[C@H]1O[C@@H](OC[C@H]2O[C@@H](Cn3ccc(=O)[nH]c3=O)[C@@H](O)[C@@H]2O)[C@H](O)[C@@H]1O`, the IC50 came out at 580 µM.

In turn, `N=C(N)NC[C@H]1O[C@@H](OC[C@H]2O[C@@H](Cn3ccc(=O)[nH]c3=O)[C@@H](O)[C@@H]2O)[C@H](O)[C@@H]1O` displayed an IC50 of 1790 µM.

On to `N=C(N)NCc1cn(C[C@H]2O[C@@H](OC[C@H]3O[C@@H](Cn4ccc(=O)[nH]c4=O)[C@@H](O)[C@@H]3O)[C@H](O)[C@@H]2O)nn1`, for which inhibition was half-maximal at 600 µM (IC50).

Compound `NCc1cn(C[C@H]2O[C@@H](OC[C@H]3O[C@@H](Cn4ccc(=O)[nH]c4=O)[C@@H](O)[C@@H]3O)[C@H](O)[C@@H]2O)nn1` yielded an IC50 of 595 µM.

For orientation: IC50 means the concentration that gives 50% inhibition. A low value points to higher potency.
